According to publication PMC3170876 (Chemmedchem, 2011):

Experiments:
[1] = Metabolic stability in human liver microsomes; format: in vitro ADME; details: 37 °C, NADPH, 40 min incubation, mean of two experiments
Summary of the method: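 Parent compound was incubated with human liver microsomes plus NADPH cofactor at 37 °C for 40 min. Loss of parent was followed by HPLC, and half-life and intrinsic clearance were calculated from the depletion. Values are the mean of two experiments.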

17β-HSD1 = molecular target: T1, 17β-HSD1 (Homo sapiens, UniProt P14061); test: Selectivity: inhibition of 17β-HSD1; details: at a concentration of 10 μM (data not shown)
T1 sequence (P14061 1-328): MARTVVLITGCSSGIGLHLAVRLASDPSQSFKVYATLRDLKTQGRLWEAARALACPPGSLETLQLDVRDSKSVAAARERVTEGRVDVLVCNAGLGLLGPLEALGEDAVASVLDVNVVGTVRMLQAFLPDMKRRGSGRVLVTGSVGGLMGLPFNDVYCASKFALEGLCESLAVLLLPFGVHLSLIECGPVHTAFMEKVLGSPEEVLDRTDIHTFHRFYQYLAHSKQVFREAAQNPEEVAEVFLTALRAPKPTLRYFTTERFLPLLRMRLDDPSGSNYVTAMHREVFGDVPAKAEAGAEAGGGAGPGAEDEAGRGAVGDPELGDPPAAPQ

human 11β-HSD2 = molecular target: T2, human 11β-HSD2 (Homo sapiens, UniProt P80365); test: Selectivity: inhibition of human 11β-HSD2; format: cell-based; details: at a concentration of 10 μM (data not shown)
T2 sequence (P80365 1-405): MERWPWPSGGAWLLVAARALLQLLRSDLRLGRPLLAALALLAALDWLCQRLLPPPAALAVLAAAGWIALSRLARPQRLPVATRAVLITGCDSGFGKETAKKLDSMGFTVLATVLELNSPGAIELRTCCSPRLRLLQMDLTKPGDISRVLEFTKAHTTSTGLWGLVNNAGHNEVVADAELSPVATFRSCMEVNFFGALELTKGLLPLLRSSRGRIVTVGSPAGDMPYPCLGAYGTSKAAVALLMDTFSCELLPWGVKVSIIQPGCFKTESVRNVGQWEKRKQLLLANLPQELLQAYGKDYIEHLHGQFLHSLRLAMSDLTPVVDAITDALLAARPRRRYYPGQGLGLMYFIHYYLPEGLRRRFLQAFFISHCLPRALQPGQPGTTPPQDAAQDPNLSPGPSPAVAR

[2] = molecular target: human cytochrome P450 3A4 (Homo sapiens, UniProt P08684); test: Inhibition of human cytochrome P450 3A4; format: in vitro ADME; details: IC50 CYP450 3A4-BQ, substrate BQ; mean of two measurements
Chain of human cytochrome P450 3A4 (P08684 whole entry, canonical isoform): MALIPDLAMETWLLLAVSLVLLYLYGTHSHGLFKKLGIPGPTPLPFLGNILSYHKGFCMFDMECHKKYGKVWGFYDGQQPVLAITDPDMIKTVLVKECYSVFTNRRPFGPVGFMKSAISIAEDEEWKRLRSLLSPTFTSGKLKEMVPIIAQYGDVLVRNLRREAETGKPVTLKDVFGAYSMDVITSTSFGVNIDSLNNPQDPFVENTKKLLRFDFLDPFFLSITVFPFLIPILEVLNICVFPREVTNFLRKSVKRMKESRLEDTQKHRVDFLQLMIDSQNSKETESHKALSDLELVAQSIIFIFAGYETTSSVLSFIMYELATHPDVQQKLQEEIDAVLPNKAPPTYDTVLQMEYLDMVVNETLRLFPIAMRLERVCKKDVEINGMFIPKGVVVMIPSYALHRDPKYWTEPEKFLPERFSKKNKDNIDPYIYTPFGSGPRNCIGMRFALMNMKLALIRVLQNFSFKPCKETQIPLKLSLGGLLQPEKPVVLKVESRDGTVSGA
Summary of the method: (§1)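 Human CYP450 isoform inhibition (1A2, 2C9, 2C19, 2D6, 3A4) measured as IC50 or as percent inhibition at 10 μm test compound. For 3A4, two probe substrates were used separately: 7-benzyloxy-trifluoromethylcoumarin (BFC) and […] (BQ). Each value is the mean of two measurements.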

[3] = molecular target: human cytochrome P450 2C19 (Homo sapiens, UniProt P33261); test: Inhibition of human cytochrome P450 2C19; format: in vitro ADME
Chain of human cytochrome P450 2C19 (P33261 whole entry): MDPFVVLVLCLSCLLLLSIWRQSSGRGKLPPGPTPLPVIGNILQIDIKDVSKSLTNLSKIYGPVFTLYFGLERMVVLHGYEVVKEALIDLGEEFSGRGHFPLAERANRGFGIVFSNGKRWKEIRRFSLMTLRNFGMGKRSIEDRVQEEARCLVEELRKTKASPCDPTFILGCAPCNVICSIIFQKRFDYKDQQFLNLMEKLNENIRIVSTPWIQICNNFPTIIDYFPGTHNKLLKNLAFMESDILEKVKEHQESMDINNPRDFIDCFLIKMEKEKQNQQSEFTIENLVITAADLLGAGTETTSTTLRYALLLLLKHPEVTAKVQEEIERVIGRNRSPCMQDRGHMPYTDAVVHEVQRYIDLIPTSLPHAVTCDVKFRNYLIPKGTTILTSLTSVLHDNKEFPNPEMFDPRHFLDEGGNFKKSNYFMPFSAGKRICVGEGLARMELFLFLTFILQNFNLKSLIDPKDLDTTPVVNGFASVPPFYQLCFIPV
Summary of the method: as §1

[4] = molecular target: T3, human cytochrome P450 1A2 (Homo sapiens, UniProt P05177); test: Inhibition of human cytochrome P450 1A2; format: in vitro ADME
T3 sequence (P05177 1-516): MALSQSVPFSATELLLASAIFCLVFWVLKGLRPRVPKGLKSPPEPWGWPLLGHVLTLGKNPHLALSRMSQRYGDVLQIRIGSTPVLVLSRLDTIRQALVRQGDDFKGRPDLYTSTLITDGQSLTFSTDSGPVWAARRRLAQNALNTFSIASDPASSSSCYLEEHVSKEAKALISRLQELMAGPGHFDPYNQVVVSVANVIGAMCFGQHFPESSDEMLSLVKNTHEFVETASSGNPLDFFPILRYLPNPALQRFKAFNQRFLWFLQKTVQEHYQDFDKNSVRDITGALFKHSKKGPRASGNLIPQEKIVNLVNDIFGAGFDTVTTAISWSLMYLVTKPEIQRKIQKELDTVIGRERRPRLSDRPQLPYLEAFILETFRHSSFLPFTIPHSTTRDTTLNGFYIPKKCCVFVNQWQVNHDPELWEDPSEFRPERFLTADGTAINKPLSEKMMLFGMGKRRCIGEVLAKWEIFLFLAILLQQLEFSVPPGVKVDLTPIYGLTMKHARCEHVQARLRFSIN
Summary of the method: as §1

[5] = Membrane permeability in the Caco-2 cell model; format: in vitro ADME; details: human
Summary of the method: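 Caco-2 monolayer permeability. Test compound was applied at 20 μm, and the apparent permeability coefficient (Papp) was determined in the apical-to-basolateral direction.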

human 11β-HSD1 = human 11β-HSD1 (Homo sapiens, UniProt P28845); test: 11β-HSD1 inhibition cellular assay; format: cell-based; details: IC50, human 11β-HSD1, HEK293 cell line transfected with human HSD11B1 gene; mean of three measurements, variance less than 20 %
Chain of human 11β-HSD1 (P28845 whole entry): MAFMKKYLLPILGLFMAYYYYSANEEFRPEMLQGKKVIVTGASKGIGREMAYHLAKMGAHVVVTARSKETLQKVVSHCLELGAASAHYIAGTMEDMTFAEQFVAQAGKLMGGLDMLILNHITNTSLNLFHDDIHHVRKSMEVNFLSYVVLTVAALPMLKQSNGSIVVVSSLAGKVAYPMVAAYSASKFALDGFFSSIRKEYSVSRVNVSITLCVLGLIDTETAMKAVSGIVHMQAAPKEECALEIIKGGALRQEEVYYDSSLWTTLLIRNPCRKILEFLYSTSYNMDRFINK

mouse 11β-HSD1 = mouse 11β-HSD1 (Mus musculus, UniProt P50172); test: Inhibition of mouse 11β-HSD1; format: cell-based
Chain of mouse 11β-HSD1 (P50172 whole entry): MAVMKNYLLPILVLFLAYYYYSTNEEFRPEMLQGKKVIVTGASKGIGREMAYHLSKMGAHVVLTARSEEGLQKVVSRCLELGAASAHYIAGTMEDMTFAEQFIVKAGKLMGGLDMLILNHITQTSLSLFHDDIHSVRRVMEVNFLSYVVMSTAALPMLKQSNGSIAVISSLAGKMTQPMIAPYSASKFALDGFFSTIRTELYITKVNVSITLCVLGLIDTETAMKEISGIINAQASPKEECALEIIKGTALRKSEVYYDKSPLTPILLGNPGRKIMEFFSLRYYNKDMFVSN

[6] = molecular target: human cytochrome P450 2C9 (Homo sapiens, UniProt P11712); test: Inhibition of human cytochrome P450 2C9; format: in vitro ADME
Chain of human cytochrome P450 2C9 (P11712 whole entry): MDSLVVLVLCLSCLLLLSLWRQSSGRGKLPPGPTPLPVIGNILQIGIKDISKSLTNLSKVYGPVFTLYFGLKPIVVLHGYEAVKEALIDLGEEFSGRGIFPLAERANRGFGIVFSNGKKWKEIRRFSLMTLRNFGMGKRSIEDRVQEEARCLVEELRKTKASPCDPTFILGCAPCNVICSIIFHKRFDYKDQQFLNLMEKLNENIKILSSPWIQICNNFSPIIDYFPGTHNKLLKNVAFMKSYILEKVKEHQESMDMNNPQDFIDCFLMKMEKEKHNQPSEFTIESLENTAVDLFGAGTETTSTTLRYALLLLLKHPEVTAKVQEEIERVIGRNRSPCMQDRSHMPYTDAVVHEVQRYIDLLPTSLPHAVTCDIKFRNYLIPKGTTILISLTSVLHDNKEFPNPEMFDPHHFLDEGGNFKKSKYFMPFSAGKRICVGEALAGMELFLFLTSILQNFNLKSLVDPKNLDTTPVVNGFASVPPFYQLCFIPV
Summary of the method: as §1

[7] = molecular target: human cytochrome P450 2D6 (Homo sapiens, UniProt P10635); test: Inhibition of human cytochrome P450 2D6; format: in vitro ADME
Chain of human cytochrome P450 2D6 (P10635 whole entry): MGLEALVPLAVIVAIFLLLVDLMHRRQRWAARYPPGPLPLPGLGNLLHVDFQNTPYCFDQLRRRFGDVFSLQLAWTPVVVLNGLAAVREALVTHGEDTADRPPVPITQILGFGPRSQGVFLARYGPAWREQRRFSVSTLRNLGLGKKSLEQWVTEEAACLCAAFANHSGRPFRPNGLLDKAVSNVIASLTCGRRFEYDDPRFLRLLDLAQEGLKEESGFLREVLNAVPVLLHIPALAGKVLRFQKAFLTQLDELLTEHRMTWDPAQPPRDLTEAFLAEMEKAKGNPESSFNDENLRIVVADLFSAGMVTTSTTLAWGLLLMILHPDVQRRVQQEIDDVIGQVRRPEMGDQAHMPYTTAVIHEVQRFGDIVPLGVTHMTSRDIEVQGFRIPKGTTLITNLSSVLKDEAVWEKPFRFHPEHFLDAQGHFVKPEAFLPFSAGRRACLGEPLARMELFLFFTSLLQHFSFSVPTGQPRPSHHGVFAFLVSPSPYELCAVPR
Summary of the method: as §1

SMILES	CLint [1] [µL/min/mg]	inhibition against 17β-HSD1 (17β-HSD1)	inhibition against human 11β-HSD2 (human 11β-HSD2)	IC50 [2] [µM]	IC50 [3] [µM]	IC50 [4] [µM]	melting point [°C]	Papp A→B at 20 μM [5] [×10⁻⁶ cm/s]	IC50 (human 11β-HSD1) [µM]	IC50 (mouse 11β-HSD1) [µM]	IC50 [6] [µM]	IC50 [7] [µM]
Cn1cnnc1SCC(=O)C12CC3CC(CC(C3)C1)C2 [Compound 28, 1-(Adamantan-1-yl)-2-(4-methyl-4H-[1,2,4]triazol-3-ylsulfanyl)-ethanone]	8.7	inactive	inactive	62	3.6	21	–	–	–	–	–	–
O=C(C[S+]([O-])Cc1cccs1)C12CC3CC(CC(C3)C1)C2 (stereo not shown) [Compound 14, 1-(Adamantan-1-yl)-2-(thiophen-2-ylmethanesulfinyl)ethanone]	–	–	–	12	30	33	95 to 98	22	< 0.05	0.02	–	–
Cc1nnc(S(=O)(=O)CC(=O)C23CC4CC(CC(C4)C2)C3)s1 [Compound 37, 1-(Adamantan-1-yl)-2-(5-methyl-[1,3,4]thiadiazole-2-sulfonyl)ethanone]	–	–	–	30	17	> 100	111 to 113	–	–	–	11	> 100
